Measurements from ChEMBL document CHEMBL4308887, “Synthesis and biological evaluation of clovamide analogues with catechol functionality as potent Parkinson's disease agents in vitro and in vivo” (Bioorg Med Chem Lett, 2019).
Active and inactive are the calls of the source. No cut-off for these calls is given here.

Tests used:
[1] = tested on: SH-SY5Y; experiment: Neuroprotection against H2O2-induced toxicity in human SH-SY5Y cells assessed as LDH release at 10 uM preincubated for 6 hrs followed by H2O2 addition and measured after 24 hrs (reference value: 339.93 +/- 3.66 U/L); format: functional
Summary of the method: (§1)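 Cells pretreated with test agent (1 or 10 μM), then 600 μM H₂O₂; plasma membrane damage read as LDH leakage into medium (U/L). DMSO below 0.1% in all groups. Mean ± S.E.M. of three independent experiments.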

[2] = tested on: SH-SY5Y; experiment: Neuroprotection against H2O2-induced cell death in human SH-SY5Y cells assessed as cell viability at 10 uM preincubated for 6 hrs followed by H2O2 addition and measured after 24 hrs in presence of PI3K/Akt/mTOR inhibitor rapamycin by MTT assay relative to control; format: functional; conditions: read-out: Activity
Summary of the method: (§2)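 SH-SY5Y cells preincubated 1 h with LY294002 (5 μM) or rapamycin (100 nM). Then 1 (10 μM) for 6 h, then 600 μM H₂O₂. Viability by MTT. Mean ± S.E.M., three independent experiments.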

[3] = tested on: SH-SY5Y; experiment: Neuroprotection against H2O2-induced cell death in human SH-SY5Y cells assessed as cell viability at 10 uM preincubated for 6 hrs followed by H2O2 addition and measured after 24 hrs by MTT assay relative to control; format: functional; conditions: read-out: Activity
Summary of the method: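 SH-SY5Y cells pretreated with 1 at 1 or 10 μM, then exposed to 600 μM H₂O₂. Viability by MTT, expressed as % of control. DMSO below 0.1%. Mean ± S.E.M. of three independent experiments.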

[4] = tested on: Mus musculus; experiment: Induction of motor impairment in C57Bl/6 mouse at 10 mg/kg, ig treated for 10 days measured after 4 to 72 hrs for 3 mins by rota rod test; format: organism-based; conditions: in vivo, po
[5] = tested on: Mus musculus; experiment: (§3) Anti-parkinson's activity in MPTP-induced C57Bl/6 mouse model of Parkinson's disease assessed as increase in tyrosine hydroxylase expression in substantia nigra at 10 to 20 mg/kg, ig pretreated for 10 days followed by MPTP challenge measured 10 days post MPTP addition by Western blot analysis; format: functional, organism-based
Summary of the method: (§4)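 Tissue taken 10 days after MPTP injection from mice dosed orally with 1 (10 or 20 mg/kg). TH in SNpc and striatum by western blot, and by DAB immunostaining. Three of the mice per group analysed. Mean ± S.D., n = 6 mice/group.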

[6] = tested on: Mus musculus; experiment: Anti-parkinson's activity in MPTP-induced C57Bl/6 mouse model of Parkinson's disease assessed as decrease in cleaved caspase3 expression in striatum at 10 to 20 mg/kg, ig pretreated for 10 days followed by MPTP challenge measured 10 days post MPTP addition by Western blot analysis; format: functional, organism-based
[7] = tested on: SH-SY5Y; experiment: Neuroprotection against H2O2-induced cell death in human SH-SY5Y cells assessed as cell viability at 10 uM preincubated for 6 hrs followed by H2O2 addition and measured after 24 hrs in presence of PI3K/Akt/mTOR inhibitor LY294002 by MTT assay relative to control; format: functional; conditions: read-out: Activity; summary of the method: as §2
[8] = tested on: SH-SY5Y; experiment: Cytotoxicity against non-stimulated human SH-SY5Y cells assessed as effect on LDH release measured after 6 hrs; format: cell-based
[9] = tested on: SH-SY5Y; experiment: Neuroprotection against H2O2-induced toxicity in human SH-SY5Y cells assessed as decrease in LDH release preincubated for 6 hrs followed by H2O2 addition and measured after 24 hrs; format: functional, cell-based; summary of the method: as §1
[10] = tested on: Mus musculus; experiment: Anti-parkinson's activity in MPTP-induced C57Bl/6 mouse model of Parkinson's disease assessed as increase in SOD activity in substantia nigra administered intragastrically pretreated for 10 days followed by MPTP challenge measured 10 days post MPTP addition by xanthine oxidase method; format: functional, organism-based
Summary of the method: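 Striatum and SNpc from MPTP-treated mice dosed orally with 1 at 10 or 20 mg/kg. MDA level and SOD activity measured. Mean ± S.D., n = 6 mice/group.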

[11] = tested on: Mus musculus; experiment: as §3, with “striatum” for “substantia nigra”, “DAB staining based immunohistochemistry method” for “Western blot analysis”; format: functional, organism-based; summary of the method: as §4
[12] = tested on: SH-SY5Y; experiment: Protection against H2O2-induced oxidative stress in human SH-SY5Y cells assessed as reactive oxygen species level at 10 uM preincubated for 6 hrs followed by H2O2 addition and measured after 24 hrs by DHE dye based flow cytometry (reference value: 18.6%); format: functional
[13] = AUC (0 to infinity) in Sprague-Dawley rat at 25 mg/kg, po by LC-MS/MS analysis; format: ADME, organism-based; set-up: dose 25 mg/kg, time infinity, route oral; conditions: in vivo
Summary of the method: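 Male Sprague–Dawley rats (n = 3) got a single oral dose of 25 mg/kg in 0.5% methylcellulose with 1% Tween 80. AUC0-∞ came from the plasma concentration–time profile, reported as mean ± SD.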

[14] = tested on: SH-SY5Y; experiment: Induction of apoptosis in non-stimulated human SH-SY5Y cells assessed as effect on ratio of Bax/Bcl2 expression at 1 to 10 uM measured after 6 hrs by Western blot analysis; format: cell-based
Summary of the method: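 Bax, Bcl-2 and cleaved caspase-3 measured by western blot in SH-SY5Y cells given 1 alone, with β-actin as internal standard. Mean ± S.E.M. of three independent experiments.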

[15] = Volume of distribution at steady state in Sprague-Dawley rat at 25 mg/kg, po by LC-MS/MS analysis; format: ADME, organism-based; conditions: in vivo
Summary of the method: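 Male Sprague–Dawley rats (n = 3) dosed i.v. 5 mg/kg (5% DMSO, 2% F68, 93% saline) or p.o. 25 mg/kg (0.5% methylcellulose, 1% Tween 80). Orbital blood at 0.083–24 h (12 points). Plasma concentration–time profiles gave Cl, Vdss, AUC, T1/2, Tmax, Cmax, MRT and absolute F.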

[16] = Activation of PI3K/Akt/mTOR signaling in human SH-SY5Y cells assessed as up regulation of H2O2-induced HO-1 expression at 10 uM preincubated for 6 hrs followed by H2O2 addition and after 24 hrs in presence of PI3K/Akt/mTOR inhibitor LY294002 by Western blot analysis; format: cell-based
Summary of the method: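 SH-SY5Y cells preincubated 1 h with one inhibitor: SB203580 10 μM, LY294002 5 μM, U0126 10 μM, SP600125 5 μM or rapamycin 100 nM. Then 1 (10 μM) for 6 h, then 600 μM H₂O₂. HO-1 measured by western blot and densitometry. Mean ± S.E.M., three independent experiments.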

[17] = Activation of PI3K/Akt/mTOR signaling in human SH-SY5Y cells assessed as increase in mTOR phosphorylation after 5 to 360 mins by Western blot analysis; format: cell-based
Summary of the method: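 SH-SY5Y cells, unstimulated, exposed to 1 for 5, 15, 30, 60, 120, 240 or 360 min. Phospho-AKT and phospho-mTOR measured by western blot, reported as p-AKT/t-AKT and p-mTOR/t-mTOR ratios after densitometry. Mean ± S.E.M. of three independent experiments.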

[18] = Activation of PI3K/Akt/mTOR signaling in human SH-SY5Y cells assessed as up regulation of H2O2-induced HO-1 expression at 1 uM preincubated for 6 hrs followed by H2O2 addition and after 24 hrs by Western blot analysis (reference value: 181.53 +/- 24.67%); format: cell-based
Summary of the method: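 SH-SY5Y cells pretreated 6 h with 1 (1 or 10 μM), then exposed to 600 μM H₂O₂ for 24 h. HO-1 measured by western blot with densitometry and expressed as % of control. Mean ± S.E.M., three independent experiments.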

Work on `COC(=O)[C@H](Cc1ccccc1)NC(=O)/C=C/c1ccc(O)c(O)c1` [N-CAFFEOYL-PHENYLALANINE METHYL ESTER] yielded an Activity [1] of 180.66 U/L, a viability at 10 µM [2] of 65.9% and a viability at 10 µM [3] of 80.8 to 89%. The Activity [4] was “Non-Toxic”, the Activity [5] was “Active” and the Activity [6] was “Active”. For the same compound, the viability at 10 µM [7] was 60.5%, the Activity [8] was “Non-Toxic” and the Activity [9] was “Dose-dependent effect”. For the same compound, the Activity [10] was “Dose-dependent effect”, the Activity [11] was “Active” and the Activity [12] was 6.6%. For the same compound, the AUC [13] was 2495.56 ng·h/mL, the Activity [14] was “Non-Toxic” and the Vdss [15] was 5.98 L/kg. The Activity [16] was “inactive”, the Activity [17] was “Active” and the Activity [18] was 274%.
